Measured values as given in ChEMBL document CHEMBL1146513, “Discorhabdins I and L, cytotoxic alkaloids from the sponge Latrunculia brevis” (J Nat Prod, 2004).
Activity calls are given as the source filed them. The rule behind the calls is not given here.

Columns and labels:
PANC-1 = assay: Cytotoxicity against human PANC1 cells by SRB assay; type: functional, cell-based
Method in brief: (§1)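 Sulforhodamine B colorimetric staining quantifies cell growth and viability. Compounds were run in vitro against a 14-line tumour panel covering prostate, ovary, breast, melanoma, endothelial, NSCLC, leukaemia, pancreas and colon lines, with values reported as GI50.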

K562 = assay: Cytotoxicity against human K562 cells by SRB assay; type: functional, cell-based; method in brief: as §1
DU-145 = assay: Cytotoxicity against human DU145 cells by SRB assay; type: functional, cell-based; method in brief: as §1
HT-29 = assay: Cytotoxicity against human HT-29 cells by SRB assay; type: functional; method in brief: as §1
SK-OV-3 = assay: Cytotoxicity against human SKOV3 cells by SRB assay; type: functional, cell-based; method in brief: as §1
LoVo [1] = assay: Cytotoxicity against human doxorubicin-resistant LoVo cells by SRB assay; type: functional, cell-based; method in brief: as §1
IGROV-ET = assay: Cytotoxicity against human IGROV-ET cells by SRB assay; type: functional, cell-based; method in brief: as §1
[2] = Cytotoxicity against human HMEC1 cells by SRB assay; type: cell-based; conditions: hmec-1; method in brief: as §1
A549 = assay: Cytotoxicity against human A549 cells by SRB assay; type: functional, cell-based; method in brief: as §1
IGROV = assay: Cytotoxicity against human IGROV cells by SRB assay; type: functional, cell-based; method in brief: as §1
LNCaP = assay: Cytotoxicity against human LNCAP cells by SRB assay; type: functional, cell-based; method in brief: as §1
SK-MEL-28 = assay: Cytotoxicity against human SK-MEL-28 cells by SRB assay; type: functional, cell-based; method in brief: as §1
SK-BR-3 = assay: Cytotoxicity against human SKBR3 cells by SRB assay; type: functional, cell-based; method in brief: as §1
LoVo [3] = assay: Cytotoxicity against human LoVo cells by SRB assay; type: functional, cell-based; method in brief: as §1

**Q.** What does the source list for `O=C1C=C[C@@]23C[C@@H](NC4=C2C2=NCCc5c[nH]c(c52)C4=O)SC3=C1` [1-DEBROMODISCORHABDIN B]?
**A.** Activity (PANC-1): Active; Activity (K562): Active; Activity (DU-145): Active; GI50 (HT-29): 350 nM; Activity (SK-OV-3): Active; Activity (LoVo [1]): Active; Activity (IGROV-ET): Active; Activity [2]: Active; Activity (A549): Active; Activity (IGROV): Active; Activity (LNCaP): Active; Activity (SK-MEL-28): Active; Activity (SK-BR-3): Active; Activity (LoVo [3]): Active

**Q.** What does the source list for `O=C([O-])C(F)(F)F.O=C1C2=C3C4=[N+](CCc5c[nH]c1c54)[C@@H]1C(=O)C=C4S[C@@H](C[C@@]43[C@H]1O)N2` [DISCORHABDIN L]?
**A.** Activity (PANC-1): Active; Activity (K562): Active; Activity (DU-145): Active; GI50 (HT-29): 120 nM; Activity (SK-OV-3): Active; Activity (LoVo [1]): Active; Activity (IGROV-ET): Active; Activity [2]: Active; Activity (A549): Active; Activity (IGROV): Active; Activity (LNCaP): Active; Activity (SK-MEL-28): Active; Activity (SK-BR-3): Active; Activity (LoVo [3]): Active
